ChEMBL document CHEMBL5352413, “Discovery of small-molecules targeting the CCL20/CCR6 axis as first-in-class inhibitors for inflammatory bowel diseases” (Eur J Med Chem, 2022)
The source made the active and inactive calls. The calls are words filed in the database; no cut-off is given here.

Assays:
CD4+ve Th [1] = assay: Cytotoxicity against human CD4+ve Th cells upto 100 uM incubated for 3 hrs by annexin/PI staining based flow cytometry; type: toxicity, cell-based
Outline: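 Memory CD4+ T cells from healthy-donor PBMC (Ficoll, magnetic isolation, >95% purity), 20×10^4 cells exposed to compound at 5–500 μM for 3 h at 37 °C, 5% CO2; viability by annexin/propidium iodide flow cytometry.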

CD4+ve Th [2] = assay: Inhibition of cell migration of CCL20-induced human CD4+ve Th cells expressing CCR6 at 50 uM incubated for 3 hrs by FACS analysis; type: functional, cell-based
Outline: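 Memory CD4+ T cells (20×10^4) in upper chamber of 5.0 μm transwell in IMDM with 0.5% BSA, preincubated with compound (0.5–50 μM) 15 min at 4 °C; 500 ng/ml CCL20 in lower chamber. After 3 h at 37 °C, migrated cells counted with counting beads by flow cytometry; migration index = CCL20-driven / medium-only migration; duplicate or triplicate.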

Mus musculus [3] = assay: Anti-colitis activity against TNBS-induced colitis Swiss mouse model assessed as decrease in neutrophil infiltration by measuring MPO activity in lung at 1 mg/kg, sc bid for 3 days by absorbance based assay; type: functional, organism-based; conditions: time 3.0 day
Outline: (§1)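 Female CD1 Swiss mice (7–12 weeks) skin-sensitized, then after 20 h fast given 5 mg TNBS in 50% ethanol intrarectally 6 days later. Compound 1 mg/kg or vehicle (1% DMSO in saline, 10 mL/kg) s.c. twice daily, 8 h apart, days 1–4; euthanized day 4. DAI from daily weight, stool, bleeding by blinded observers; macroscopic score; colon/lung MPO.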

Mus musculus [4] = assay: Anti-inflammatory activity against zymosan-induced peritonitis mouse model assessed as decrease in total proteins in peritoneal lavage at 1 mg/kg, sc administrated 1 hr prior to zymosan administration and measured after 4 hrs by BCA assay; type: functional, organism-based; conditions: time 5.0 hrs
Outline: (§2)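 Mice fasted 2 h, then zymosan A 5 mg/mL in PBS (0.2 mL) i.p. Compound 1 mg/kg s.c. (vehicle 1% DMSO in saline, 10 mL/kg) 1 h before zymosan, or also 2 h after. Lavage at 4 h with 3 mL PBS, EDTA, heparin; centrifuged; supernatant protein by BCA (mg/mL); pellet MPO (mU/mL) or flow cytometry.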

Mus musculus [5] = assay: Anti-inflammatory activity against zymosan-induced peritonitis mouse model assessed as decrease in MPO activity in peritoneal lavage at 1 mg/kg, sc administrated 1 hr before and 2 hrs after zymosan administration and measured after 2 hrs by absorbance based assay; type: functional, organism-based; conditions: time 5.0 hrs; outline: as §2
Mus musculus [6] = assay: Anti-colitis activity against TNBS-induced colitis Swiss mouse model assessed as decrease in macroscopic injury at 1 mg/kg, sc bid for 3 days; type: functional, organism-based; conditions: time 3.0 day; outline: as §1
[7] = target: T1, C-C chemokine receptor type 6 (Homo sapiens) (UniProt P51684); assay: Agonist activity at CCR6 (unknown origin) transfected in HEK293T cells assessed as mini-Gi recruitment at 0.030 to 300 uM measured for 20 mins by NanoBiT assay; type: functional, cell-based; conditions: dose 0.03-300 µM
T1 sequence (whole entry): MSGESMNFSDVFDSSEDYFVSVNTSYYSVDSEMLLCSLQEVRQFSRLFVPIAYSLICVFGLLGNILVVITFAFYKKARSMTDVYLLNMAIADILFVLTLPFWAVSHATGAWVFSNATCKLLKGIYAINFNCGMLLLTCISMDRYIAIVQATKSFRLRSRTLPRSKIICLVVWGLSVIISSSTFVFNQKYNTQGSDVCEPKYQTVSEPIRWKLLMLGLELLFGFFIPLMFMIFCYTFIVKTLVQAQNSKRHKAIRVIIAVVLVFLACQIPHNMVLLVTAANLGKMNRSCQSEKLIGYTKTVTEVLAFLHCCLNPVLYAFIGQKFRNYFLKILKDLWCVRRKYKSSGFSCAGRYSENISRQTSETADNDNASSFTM
Outline: (§3)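 HEK293T cells (DMEM, 10% FBS) co-transfected with SmBiT C-tagged CCR6 or CCR5 and LgBiT N-tagged human β-arrestin-1 or miniGi; harvested 24 h later, loaded with coelenterazine h 15 min at 37 °C, 10^5 cells/well. Luminescence from recruitment induced by compound (30 nM–300 μM) read for 20 min; CCL20 (30 pM–300 nM) positive control.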

Mus musculus [8] = assay: Anti-inflammatory activity against zymosan-induced peritonitis mouse model assessed as decrease in neutrophil recruitment in peritoneal lavage at 1 mg/kg, sc administrated 1 hr prior to zymosan administration and measured after 4 hrs by PI staining based flow cytometry; type: functional, organism-based; conditions: time 5.0 hrs; outline: as §2
Mus musculus [9] = assay: Anti-colitis activity against TNBS-induced colitis Swiss mouse model assessed as decrease in neutrophil infiltration by measuring MPO activity in colon at 1 mg/kg, sc bid for 3 days by absorbance based assay; type: functional, organism-based; conditions: time 3.0 day; outline: as §1
[10] = target: C-C chemokine receptor type 5 (Homo sapiens) (UniProt P51681); assay: Antagonist activity at CCR5 (unknown origin) transfected in HEK293T cells assessed as CCL5-induced beta-arrestin-1 recruitment at 0.030 to 300 uM measured for 20 mins by NanoBiT assay; type: functional, cell-based; conditions: filed as antagonist, dose 0.03-300 µM
C-C chemokine receptor type 5 (Homo sapiens), sequence (P51681 whole entry, looked up): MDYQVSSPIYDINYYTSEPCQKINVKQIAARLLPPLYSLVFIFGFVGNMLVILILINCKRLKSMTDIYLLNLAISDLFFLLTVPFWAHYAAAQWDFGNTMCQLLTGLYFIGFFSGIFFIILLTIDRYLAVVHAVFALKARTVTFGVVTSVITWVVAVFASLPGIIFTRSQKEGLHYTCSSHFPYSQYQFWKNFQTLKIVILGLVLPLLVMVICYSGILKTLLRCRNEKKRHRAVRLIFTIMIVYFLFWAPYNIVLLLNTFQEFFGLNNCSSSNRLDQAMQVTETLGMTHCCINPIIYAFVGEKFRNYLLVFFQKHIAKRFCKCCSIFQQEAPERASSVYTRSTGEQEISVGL
Outline: (§4)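 NanoBiT complementation in co-transfected HEK293T cells (SmBiT-tagged CCR6 or CCR5, LgBiT-tagged β-arrestin-1 or miniGi), coelenterazine h 15 min at 37 °C. After compound exposure (30 nM–300 μM), cells were stimulated with CCL20 10 nM (CCR6) or CCL5 5 nM (CCR5) and inhibition of chemokine-induced recruitment was monitored by luminescence.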

[11] = target: T1, C-C chemokine receptor type 6 (Homo sapiens); assay: Antagonist activity at CCR6 (unknown origin) transfected in HEK293T cells assessed as CCL20-induced beta-arrestin-1 recruitment at 0.030 to 300 uM measured for 20 mins by NanoBiT assay; type: functional, cell-based; conditions: filed as antagonist, dose 0.03-300 µM; outline: as §4
Mus musculus [12] = assay: Anti-colitis activity against TNBS-induced colitis Swiss mouse model assessed as decrease in disease activity index at 1 mg/kg, sc bid for 3 days; type: functional, organism-based; conditions: time 3.0 day; outline: as §1
[13] = target: T1, C-C chemokine receptor type 6 (Homo sapiens); assay: Agonist activity at CCR6 (unknown origin) transfected in HEK293T cells assessed as beta-arrestin-1 recruitment at 0.030 to 300 uM measured for 20 mins by NanoBiT assay; type: functional, cell-based; conditions: dose 0.03-300 µM; outline: as §3
Mus musculus [14] = assay: Anti-inflammatory activity against zymosan-induced peritonitis mouse model assessed as decrease in total proteins in peritoneal lavage at 1 mg/kg, sc administrated 1 hr before and 2 hrs after zymosan administration and measured after 2 hrs by BCA assay; type: functional, organism-based; conditions: time 5.0 hrs; outline: as §2
Mus musculus [15] = assay: Anti-inflammatory activity against zymosan-induced peritonitis mouse model assessed as decrease in MPO activity in peritoneal lavage at 1 mg/kg, sc administrated 1 hr prior to zymosan administration and measured after 4 hrs by absorbance based assay; type: functional, organism-based; conditions: time 5.0 hrs; outline: as §2
[16] = target: T1, C-C chemokine receptor type 6 (Homo sapiens); assay: Antagonist activity at CCR6 (unknown origin) transfected in HEK293T cells assessed as CCL20-induced mini-Gi recruitment at 0.030 to 300 uM measured for 20 mins by NanoBiT assay; type: functional, cell-based; conditions: filed as antagonist, dose 0.03-300 µM; outline: as §4
[17] = target: C-C chemokine receptor type 5 (Homo sapiens) (UniProt P51681); assay: Agonist activity at CCR5 (unknown origin) transfected in HEK293T cells assessed as beta-arrestin-1 recruitment at 0.030 to 300 uM measured for 20 mins by NanoBiT assay; type: functional, cell-based; conditions: dose 0.03-300 µM; outline: as §3

Row | SMILES | Activity (CD4+ve Th [1]) | inhibition (CD4+ve Th [2]) | Activity (Mus musculus [3]) | Activity (Mus musculus [4]) | Activity (Mus musculus [5]) | Activity (Mus musculus [6]) | Activity [7] | Activity (Mus musculus [8]) | Activity (Mus musculus [9]) | Activity [10] | Activity [11] | Activity (Mus musculus [12]) | Activity [13] | Activity (Mus musculus [14]) | Activity (Mus musculus [15]) | Activity [16] | Activity [17]
1 | Cc1c(C(=O)Nc2cccc(F)c2)oc2ccccc12 | Non-Toxic | – | – | – | – | – | – | – | – | – | – | – | – | – | – | – | –
2 | Cc1c(C(=O)Nc2ccc(C(F)(F)F)cc2)oc2ccccc12 | Non-Toxic | Active | Active | inactive | Active | Active | inactive | inactive | Active | Active | Active | Active | inactive | Active | inactive | Active | inactive
3 | C/C(=N\Nc1ccc2ccccc2n1)c1cccc(C(F)(F)F)c1 | Non-Toxic | – | – | – | – | – | – | – | – | – | – | – | – | – | – | – | –
